pIC50: −log10 of the molar value.
Experiments:
[1] = test system: MCF7; assay: Antiproliferative activity against human MCF7 cells after 4 days by crystal violet staining based spectrophotometric method; format: functional, cell-based; conditions: MCF7, 96 h
[2] = test system: SK-OV-3; assay: Antiproliferative activity against human SKOV3 cells after 4 days by crystal violet staining based spectrophotometric method; format: functional, cell-based; conditions: SK-OV-3, 96 h
[3] = test system: WI-38; assay: Antiproliferative activity against human WI38 cells after 4 days by crystal violet staining based spectrophotometric method; format: ADME, cell-based; conditions: WI-38, 96 h
[4] = Drug metabolism in pH 7.4 PBS buffer assessed as H2S release from compound at 5 mM incubated for 4 days by DNS-Az probe based fluorescence assay; format: physicochemical; conditions: pH 7.4, 96 h, 5000 µM
Outline: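 H₂S release in solution was measured with an H₂S-specific dansyl azide fluorescent probe after incubation at 37 °C for 4 days, against a blank sample.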

[5] = Drug metabolism in human MCF7 cells assessed as H2S release from compound at 400 uM incubated for 5 hrs by confocal microscopic assay; format: ADME, cell-based; conditions: mcf7, 5 h
Outline: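 MCF-7 cells loaded with an H₂S-sensitive fluorescent probe for 2 h at 37 °C, washed, then exposed to H₂S donors for 5 h before confocal imaging. Controls were untreated cells, probe alone, and NaHS.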

[6] = test system: MCF7; assay: Antiproliferative activity against human MCF7 cells after 72 hrs in presence of 1 uM Na2S by MTT assay; format: functional, cell-based; conditions: MCF7, 72 h
Outline: (§1)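 Na₂S, which forms H₂S immediately in water, was added together with the test compound to MCF7 cells as a single administration. Proliferation was read by MTT assay.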

[7] = test system: MCF7; assay: Antiproliferative activity against human MCF7 cells after 72 hrs in presence of 10 uM Na2S by MTT assay; format: functional, cell-based; conditions: MCF7, 72 h; outline: as §1
[8] = test system: MCF7; assay: Antiproliferative activity against human MCF7 cells after 72 hrs in presence of 100 uM Na2S by MTT assay; format: functional, cell-based; conditions: MCF7, 72 h; outline: as §1
[9] = Permeability of the compound by PAMPA; format: physicochemical; conditions: read-out: permeability
[10] = Therapeutic index, ratio of IC50 for human WI38 cells to IC50 for human MCF7 cells

Row | Compound | pIC50 [1] | pIC50 [2] | pIC50 [3] | other results
1 | S=P1(c2ccccc2)Oc2ccc(Br)cc2-c2cc(Br)ccc2O1 | < 3.40 | < 3.40 |  | 
2 | S=P1(c2ccccc2)OCc2ccccc2CO1 | < 3.40 | 4.29 | 3.87 | 
3 | COc1ccc(P2(=S)Nc3ccccc3CO2)cc1 (stereo not given) | 3.70 | 4.04 | 3.41 | 
4 | COc1cccc2c1OP(=S)(c1ccccc1)O2 (stereo not given) | 4.39 | 4.53 | 4.39 | 
5 | COc1ccc(P2(=S)OC[C@@H]3OC(C)(C)O[C@H]3CO2)cc1 | < 3.40 | 3.43 | < 3.40 | H2S released [4]: Not Active
6 | COc1ccc(P2(=S)Oc3ccccc3O2)cc1 | 3.55 | 3.71 | 3.60 | 
7 | S=P1(c2ccccc2)Nc2ccccc2O1 (stereo not given) |  |  | < 4.30 | Drug metabolism [5]: Metabolite_Detected
8 | COc1ccc2c(c1)NP(=S)(c1ccccc1)O2 (stereo not given) | 4.58 | 4.62 |  | 
9 | S=P1(c2ccccc2)OCc2cccc3cccc(c23)CO1 | 4.15 | 4.29 | 4.12 | 
10 | COc1ccc2c(c1)NP(=S)(c1ccc(Oc3ccccc3)cc1)O2 (stereo not given) | 4.49 | 4.55 |  | 
11 | COc1ccc(P2(=O)Oc3ccccc3-c3ccccc3O2)cc1 | 4.16 to 4.96 | 5.23 | 4.73 | pIC50 [6]: 4.23; pIC50 [7]: 4.28; pIC50 [8]: 4.30
12 | S=P1(c2ccc(Oc3ccccc3)cc2)Nc2ccccc2CO1 (stereo not given) | 4.53 | 4.32 | 3.97 | 
13 | S=P1(c2ccccc2)OCC2C3CCC(O3)C2CO1 (stereo not given) | < 3.40 | < 3.40 | < 3.40 | 
14 | O=S(=O)(c1ccc(Cl)cc1)N1c2ccccc2OP1(=S)c1ccccc1 (stereo not given) | 3.97 | 3.96 |  | 
15 | S=P1(c2ccc(Oc3ccccc3)cc2)N[C@@H](c2ccccc2)[C@H](c2ccccc2)N1 | < 3.40 | 4.31 |  | 
16 | COc1ccc(P2(=S)Nc3ccc(Cl)cc3N2)cc1 (stereo not given) | < 3.40 | < 3.40 |  | 
17 | S=P(S)(NCc1ccccc1)c1ccc(Oc2ccccc2)cc1 (stereo not given) |  | 4.33 | 3.98 | Papp [9]: 1.9 ×10⁻⁶ cm/s; Drug metabolism [5]: Metabolite_Detected
18 | S=P1(c2ccccc2)Oc2ccc(-c3ccccc3)cc2-c2cc(-c3ccccc3)ccc2O1 | < 3.40 | < 3.40 |  | 
19 | S=P1(c2ccccc2)N[C@@H](c2ccccc2)[C@H](c2ccccc2)N1 | 3.78 | 3.79 | 3.84 | 
20 | S=P1(c2ccccc2)NCc2ccccc2N1 (stereo not given) | < 3.40 | < 3.40 | 3.76 | 
21 | S=P1(c2ccccc2)Oc2ccccc2-c2ccccc2O1 | 3.85 | 3.99 | 3.40 | Ratio IC50 [10]: 3; H2S released [4]: Not Active
22 | COc1ccc(P2(=S)Oc3ccccc3-c3ccccc3O2)cc1 | 6.09 to 6.12 | 6.12 | 5.86 | Ratio IC50 [10]: 2; H2S released [4]: 2 µM; Drug metabolism [5]: Metabolite_Detected; pIC50 [6]: 5.93; pIC50 [7]: 6.00; pIC50 [8]: 5.84
23 | COc1ccc(P2(=S)Oc3ccc(Br)cc3-c3cc(Br)ccc3O2)cc1 | < 3.40 | < 3.40 |  | H2S released [4]: Not Active
24 | Cc1ccc(S(=O)(=O)N2c3ccccc3OP2(=S)c2ccccc2)cc1 (stereo not given) | 3.74 | 3.64 | 3.45 | 
25 | S=P1(c2ccc(Oc3ccccc3)cc2)Nc2ccccc2O1 (stereo not given) | 4.13 | 4.34 | 3.90 | 

— ChEMBL document CHEMBL4002611, “Discovery of medium ring thiophosphorus based heterocycles as antiproliferative agents” (Bioorg Med Chem Lett, 2017)
